According to ChEMBL document CHEMBL4715736, “Identification of anticancer agents based on the thieno[2,3-b]pyridine and 1H-pyrazole molecular scaffolds” (2016):

How the values were obtained:
Format in all cases: functional
HOP-62 [1] = assay: Growth inhibition of human HOP-62 cells assessed as cell growth at 0.01 uM incubated for 48 hrs by sulforhodamine B assay relative to control; conditions: read-out: Activity
NCI-H322M = assay: Growth inhibition of human NCI-H322M cells assessed as cell growth at 0.01 uM incubated for 48 hrs by sulforhodamine B assay relative to control; conditions: read-out: Activity
SK-MEL-5 = assay: Growth inhibition of human SK-MEL-5 cells assessed as cell growth at 0.01 uM incubated for 48 hrs by sulforhodamine B assay relative to control; conditions: read-out: Activity
UACC-62 = assay: Growth inhibition of human UACC-62 cells assessed as cell growth at 0.01 uM incubated for 48 hrs by sulforhodamine B assay relative to control; conditions: read-out: Activity
IGROV-1 = assay: Growth inhibition of human IGROV-1 cells assessed as cell growth at 0.01 uM incubated for 48 hrs by sulforhodamine B assay relative to control; conditions: read-out: Activity
OVCAR-3 = assay: Growth inhibition of human OVCAR-3 cells assessed as cell growth at 0.01 uM incubated for 48 hrs by sulforhodamine B assay relative to control; conditions: read-out: Activity
786-0 [2] = assay: Growth inhibition of human 786-0 cells assessed as cell growth at 0.01 uM incubated for 48 hrs by sulforhodamine B assay relative to control; conditions: read-out: Activity
Outline: (§1)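 NCI Developmental Therapeutics Program NCI60 panel. Compounds that were active in the 10 µM one-dose screen went on to dose–response testing. Growth at each concentration is expressed relative to untreated control (100%). GI50 (concentration giving 50% of maximal inhibition of proliferation) and TGI (concentration giving total growth inhibition) were derived from the curves.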

Hs-578T [3] = assay: Growth inhibition of human Hs-578T cells assessed as cell growth at 0.01 uM incubated for 48 hrs by sulforhodamine B assay relative to control; conditions: read-out: Activity
NCI-H460 = assay: Growth inhibition of human NCI-H460 cells assessed as cell growth at 0.1 uM incubated for 48 hrs by sulforhodamine B assay relative to control; conditions: read-out: Activity
SW-620 = assay: Growth inhibition of human SW-620 cells assessed as cell growth at 0.1 uM incubated for 48 hrs by sulforhodamine B assay relative to control; conditions: read-out: Activity
SNB-75 = assay: Growth inhibition of human SNB-75 cells assessed as cell growth at 0.1 uM incubated for 48 hrs by sulforhodamine B assay relative to control; conditions: read-out: Activity
UACC-257 [4] = assay: Growth inhibition of human UACC-257 cells assessed as cell growth at 0.1 uM incubated for 48 hrs by sulforhodamine B assay relative to control; conditions: read-out: Activity
ACHN [5] = assay: Growth inhibition of human ACHN cells assessed as cell growth at 0.1 uM incubated for 48 hrs by sulforhodamine B assay relative to control; conditions: read-out: Activity
SN12C = assay: Growth inhibition of human SN12C cells assessed as cell growth at 0.1 uM incubated for 48 hrs by sulforhodamine B assay relative to control; conditions: read-out: Activity
MCF7 = assay: Growth inhibition of human MCF7 cells assessed as cell growth at 0.1 uM incubated for 48 hrs by sulforhodamine B assay relative to control; conditions: read-out: Activity
NCI-H226 = assay: Growth inhibition of human NCI-H226 cells assessed as cell growth at 1 uM incubated for 48 hrs by sulforhodamine B assay relative to control; conditions: read-out: Activity
NCI-H23 = assay: Growth inhibition of human NCI-H23 cells assessed as cell growth at 1 uM incubated for 48 hrs by sulforhodamine B assay relative to control; conditions: read-out: Activity
HCC 2998 = assay: Growth inhibition of human HCC 2998 cells assessed as cell growth at 1 uM incubated for 48 hrs by sulforhodamine B assay relative to control; conditions: read-out: Activity; outline: as §1
SF-268 [6] = assay: Growth inhibition of human SF-268 cells assessed as cell growth at 1 uM incubated for 48 hrs by sulforhodamine B assay relative to control; conditions: read-out: Activity
786-0 [7] = assay: Growth inhibition of human 786-0 cells assessed as cell growth at 1 uM incubated for 48 hrs by sulforhodamine B assay relative to control; conditions: read-out: Activity; outline: as §1
DU-145 = assay: Growth inhibition of human DU-145 cells assessed as cell growth at 1 uM incubated for 48 hrs by sulforhodamine B assay relative to control; conditions: read-out: Activity; outline: as §1
Hs-578T [8] = assay: Growth inhibition of human Hs-578T cells assessed as cell growth at 1 uM incubated for 48 hrs by sulforhodamine B assay relative to control; conditions: read-out: Activity
UACC-257 [9] = assay: Growth inhibition of human UACC-257 cells assessed as cell growth at 100 uM incubated for 48 hrs by sulforhodamine B assay relative to control; conditions: read-out: Activity
OVCAR-4 = assay: Growth inhibition of human OVCAR-4 cells assessed as cell growth at 100 uM incubated for 48 hrs by sulforhodamine B assay relative to control; conditions: read-out: Activity
ACHN [10] = assay: Growth inhibition of human ACHN cells assessed as cell growth at 100 uM incubated for 48 hrs by sulforhodamine B assay relative to control; conditions: read-out: Activity
RXF 393 = assay: Growth inhibition of human RXF 393 cells assessed as cell growth at 100 uM incubated for 48 hrs by sulforhodamine B assay relative to control; conditions: read-out: Activity
UO-31 [11] = assay: Growth inhibition of human UO-31 cells assessed as cell growth at 100 uM incubated for 48 hrs by sulforhodamine B assay relative to control; conditions: read-out: Activity
PC-3 = assay: Growth inhibition of human PC-3 cells assessed as cell growth at 100 uM incubated for 48 hrs by sulforhodamine B assay relative to control; conditions: read-out: Activity
MDA-MB-468 = assay: Growth inhibition of human MDA-MB-468 cells assessed as cell growth at 100 uM incubated for 48 hrs by sulforhodamine B assay relative to control; conditions: read-out: Activity
K562 = assay: Growth inhibition of human K562 cells incubated for 48 hrs by sulforhodamine B assay
Outline: (§2)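 NCI60 panel at the NCI Developmental Therapeutics Program. Only compounds active in the 10 µM screen went to dose-response testing. GI50, the concentration giving 50% of maximal inhibition of proliferation, and TGI, the concentration giving total growth inhibition, were derived from the dose-response curves.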

HOP-62 [12] = assay: Growth inhibition of human HOP-62 cells incubated for 48 hrs by sulforhodamine B assay; outline: as §2
SF-268 [13] = assay: Growth inhibition of human SF-268 cells incubated for 48 hrs by sulforhodamine B assay
Outline: (§3)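 NCI DTP 60-line human tumour panel. Dose-response curves were run only for ligands active in the initial 10 µM screen. GI50 (concentration giving 50% of maximal inhibition of proliferation) and TGI (concentration giving total growth inhibition) were derived from these curves.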

Malme-3M = assay: Growth inhibition of human Malme-3M cells incubated for 48 hrs by sulforhodamine B assay; outline: as §2
786-0 [14] = assay: Growth inhibition of human 786-0 cells incubated for 48 hrs by sulforhodamine B assay; conditions: for CC50: read-out: LC50 (the source's name); outline: as §1
UO-31 [15] = assay: Growth inhibition of human UO-31 cells incubated for 48 hrs by sulforhodamine B assay; conditions: for CC50: read-out: LC50 (the source's name); outline: as §3

CCc1cccc(C)c1NC(=O)c1sc2nc3c(cc2c1N)C(=O)CCC3
growth at 0.01 µM (HOP-62 [1]): 94% | growth at 0.01 µM (NCI-H322M): 91% | growth at 0.01 µM (SK-MEL-5): 92% | growth at 0.01 µM (UACC-62): 96% | growth at 0.01 µM (IGROV-1): 101% | growth at 0.01 µM (OVCAR-3): 101% | growth at 0.01 µM (786-0 [2]): 86% | growth at 0.01 µM (Hs-578T [3]): 93% | growth at 0.1 µM (NCI-H460): 100% | growth at 0.1 µM (SW-620): 91% | growth at 0.1 µM (SNB-75): 75% | growth at 0.1 µM (UACC-257 [4]): 82% | growth at 0.1 µM (ACHN [5]): 97% | growth at 0.1 µM (SN12C): 92% | growth at 0.1 µM (MCF7): 90% | growth at 1 µM (NCI-H226): 67% | growth at 1 µM (NCI-H23): 42% | growth at 1 µM (HCC 2998): 55% | growth at 1 µM (SF-268 [6]): 54% | growth at 1 µM (786-0 [7]): 36% | growth at 1 µM (DU-145): 21% | growth at 1 µM (Hs-578T [8]): 20% | growth at 100 µM (UACC-257 [9]): -13% | growth at 100 µM (OVCAR-4): 10% | growth at 100 µM (ACHN [10]): 5% | growth at 100 µM (RXF 393): 5% | growth at 100 µM (UO-31 [11]): 12% | growth at 100 µM (PC-3): 18% | growth at 100 µM (MDA-MB-468): -18% | GI50 (K562): 0.341 µM | LC50 (concentration killing 50% of cells) (K562): ≥ 100 µM | TGI (K562): 15.8 µM | GI50 (HOP-62 [12]): 0.679 µM | LC50 (HOP-62 [12]): > 100 µM | TGI (HOP-62 [12]): > 100 µM | GI50 (SF-268 [13]): 3.04 µM | LC50 (concentration killing 50% of cells) (SF-268 [13]): > 100 µM | TGI (SF-268 [13]): > 100 µM | LC50 (Malme-3M): > 100 µM | TGI (Malme-3M): 97.2 µM | GI50 (786-0 [14]): 0.542 µM | TGI (786-0 [14]): > 100 µM | CC50 (786-0 [14]): > 100 µM | GI50 (UO-31 [15]): 0.0982 µM | TGI (UO-31 [15]): ≥ 100 µM | CC50 (UO-31 [15]): > 100 µM

Cc1cc(C)c(NC(=O)c2sc3nc4c(cc3c2N)CN(Cc2ccccc2)CC4)c(C)c1
growth at 0.01 µM (HOP-62 [1]): 83% | growth at 0.01 µM (NCI-H322M): 96% | growth at 0.01 µM (SK-MEL-5): 98% | growth at 0.01 µM (UACC-62): 101% | growth at 0.01 µM (IGROV-1): 101% | growth at 0.01 µM (OVCAR-3): 104% | growth at 0.01 µM (786-0 [2]): 91% | growth at 0.01 µM (Hs-578T [3]): 84% | growth at 0.1 µM (NCI-H460): 103% | growth at 0.1 µM (SW-620): 98% | growth at 0.1 µM (SNB-75): 94% | growth at 0.1 µM (UACC-257 [4]): 93% | growth at 0.1 µM (ACHN [5]): 100% | growth at 0.1 µM (SN12C): 101% | growth at 0.1 µM (MCF7): 91% | growth at 1 µM (NCI-H226): 78% | growth at 1 µM (NCI-H23): 93% | growth at 1 µM (HCC 2998): 103% | growth at 1 µM (SF-268 [6]): 92% | growth at 1 µM (786-0 [7]): 82% | growth at 1 µM (DU-145): 95% | growth at 1 µM (Hs-578T [8]): 76% | growth at 100 µM (UACC-257 [9]): 17% | growth at 100 µM (OVCAR-4): 28% | growth at 100 µM (ACHN [10]): 6% | growth at 100 µM (RXF 393): -15% | growth at 100 µM (UO-31 [11]): -1% | growth at 100 µM (PC-3): 15% | growth at 100 µM (MDA-MB-468): -1% | GI50 (K562): 0.903 µM | LC50 (concentration killing 50% of cells) (K562): > 100 µM | TGI (K562): > 100 µM | GI50 (HOP-62 [12]): 7.73 µM | LC50 (HOP-62 [12]): > 100 µM | TGI (HOP-62 [12]): > 100 µM | GI50 (SF-268 [13]): 6.93 µM | LC50 (concentration killing 50% of cells) (SF-268 [13]): > 100 µM | TGI (SF-268 [13]): 64.8 µM | GI50 (Malme-3M): 3.44 µM | LC50 (Malme-3M): > 100 µM | TGI (Malme-3M): 42 µM | GI50 (786-0 [14]): 3.48 µM | TGI (786-0 [14]): > 100 µM | CC50 (786-0 [14]): > 100 µM | GI50 (UO-31 [15]): 4.78 µM | TGI (UO-31 [15]): 93.9 µM | CC50 (UO-31 [15]): > 100 µM
